From ChEMBL document CHEMBL1136109, “Polymer-assisted solution-phase (PASP) parallel synthesis of an alpha-ketothiazole library as tissue factor VIIa inhibitors” (Bioorg Med Chem Lett, 2003)

Assays:
[1] = target: Thrombin and coagulation factor VII (Homo sapiens) (UniProt P00734+P08709); experiment: Selectivity ratio for tissue factor VIIa and thrombin (IIa); format: protein assay
Coagulation factor VII = target: T1, Coagulation factor VII (Homo sapiens, UniProt P08709); experiment: Inhibition of tissue coagulation factor VII
T1 sequence (P08709 whole entry): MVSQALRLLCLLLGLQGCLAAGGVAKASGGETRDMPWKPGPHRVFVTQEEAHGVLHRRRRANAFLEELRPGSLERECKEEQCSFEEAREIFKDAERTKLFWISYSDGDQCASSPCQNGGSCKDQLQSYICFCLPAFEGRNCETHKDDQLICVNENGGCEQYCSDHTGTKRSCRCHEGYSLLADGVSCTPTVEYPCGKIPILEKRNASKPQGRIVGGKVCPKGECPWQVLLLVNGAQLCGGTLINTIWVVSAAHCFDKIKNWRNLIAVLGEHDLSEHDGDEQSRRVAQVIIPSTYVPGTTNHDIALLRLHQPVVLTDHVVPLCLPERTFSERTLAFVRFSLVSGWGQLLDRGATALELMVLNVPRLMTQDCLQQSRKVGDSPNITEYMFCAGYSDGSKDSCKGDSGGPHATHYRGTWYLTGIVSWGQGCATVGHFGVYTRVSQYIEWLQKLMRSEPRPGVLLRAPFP
How it was run: (§1)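 Chromogenic enzyme assays: factor Xa, thrombin (IIa), or tissue factor/VIIa complex, each with its own specific chromogenic substrate. Activity was followed as the rise in absorbance at 405 nm from released p-nitroaniline as substrate was cleaved. Inhibition was taken as the reduced change in absorbance and expressed as IC50.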

Coagulation factor X = Coagulation factor X (Homo sapiens, UniProt P00742); experiment: Inhibition of coagulation factor X; how it was run: as §1
Prothrombin = Prothrombin (Homo sapiens, UniProt P00734); experiment: Inhibitory activity against thrombin (IIa); how it was run: as §1

Coagulation factor X, sequence (P00742 41-179 limits assumed): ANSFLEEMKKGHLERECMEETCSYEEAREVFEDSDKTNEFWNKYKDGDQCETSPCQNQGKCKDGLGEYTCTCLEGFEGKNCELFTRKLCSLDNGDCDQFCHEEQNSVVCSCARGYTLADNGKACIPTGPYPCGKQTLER
Coagulation factor X, sequence (P00742 235-488 limits assumed): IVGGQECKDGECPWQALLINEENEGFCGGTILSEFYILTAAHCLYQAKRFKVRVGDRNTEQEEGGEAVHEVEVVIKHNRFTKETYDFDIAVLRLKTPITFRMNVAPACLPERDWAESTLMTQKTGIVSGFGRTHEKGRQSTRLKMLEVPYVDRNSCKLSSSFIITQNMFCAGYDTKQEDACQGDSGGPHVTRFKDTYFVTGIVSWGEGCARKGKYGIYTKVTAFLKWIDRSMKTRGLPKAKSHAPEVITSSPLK

| SMILES | Ratio [1] | IC50 (Coagulation factor VII) [nM] | IC50 (Coagulation factor X) [nM] | IC50 (Prothrombin) [nM] |
| --- | --- | --- | --- | --- |
| N=C(N)NCCC[C@H](NC(=O)[C@H](CC(N)=O)NC(=O)[C@@H](Cc1ccccc1)NS(=O)(=O)Cc1ccccc1)C(=O)c1nccs1 | 58 | – | – | – |
| N=C(N)NCCC[C@H](NC(=O)[C@H](Cc1ccccc1)NC(=O)[C@@H](Cc1ccccc1)NS(=O)(=O)Cc1ccccc1)C(=O)c1nccs1 | 95 | 42 | 27 | 4000 |
| N=C(N)NCCC[C@H](NC(=O)[C@H](Cc1cccc(F)c1)NC(=O)[C@@H](Cc1ccccc1)NS(=O)(=O)Cc1ccccc1)C(=O)c1nccs1 | 75 | 200 | 250 | 15000 |
| N#CC[C@H](NC(=O)[C@@H](Cc1ccccc1)NS(=O)(=O)Cc1ccccc1)C(=O)N[C@@H](CCCNC(=N)N)C(=O)c1nccs1 | 69 | 1450 | 2400 | 100000 |
| Cc1ccccc1C[C@H](NC(=O)[C@@H](Cc1ccccc1)NS(=O)(=O)Cc1ccccc1)C(=O)N[C@@H](CCCNC(=N)N)C(=O)c1nccs1 | – | 240 | 330 | 21700 |
| Cc1ccccc1C[C@H](NC(=O)[C@@H](Cc1ccccc1)NS(=O)(=O)Cc1ccccc1)C(=O)N[C@@H](CCCN=C(N)N)C(=O)c1nccs1 | 90 | – | – | – |
| N#Cc1ccc(C[C@H](NC(=O)[C@@H](Cc2ccccc2)NS(=O)(=O)Cc2ccccc2)C(=O)N[C@@H](CCCNC(=N)N)C(=O)c2nccs2)cc1 | 147 | 340 | 900 | 50000 |
| NC(N)=NCCC[C@H](NC(=O)[C@H](Cc1cccnc1)NC(=O)[C@@H](Cc1ccccc1)NS(=O)(=O)Cc1ccccc1)C(=O)c1nccs1 | – | 200 | 290 | 100000 |
| NC(=O)C[C@H](NC(=O)[C@@H](Cc1ccccc1)NS(=O)(=O)Cc1ccccc1)C(=O)N[C@@H](CCCN=C(N)N)C(=O)c1nccs1 | – | 1030 | 2100 | 60000 |
| Cc1cccc(C[C@H](NC(=O)[C@@H](Cc2ccccc2)NS(=O)(=O)Cc2ccccc2)C(=O)N[C@@H](CCCNC(=N)N)C(=O)c2nccs2)c1 | – | 170 | 160 | 12000 |
| N=C(N)NCCC[C@H](NC(=O)[C@H](Cc1ccc(F)c(F)c1)NC(=O)[C@@H](Cc1ccccc1)NS(=O)(=O)Cc1ccccc1)C(=O)c1nccs1 | 70 | 160 | 210 | 11200 |

Results, then the compound that gave them:

| Ratio [1] | IC50 (Coagulation factor VII) [nM] | IC50 (Coagulation factor X) [nM] | IC50 (Prothrombin) [nM] | SMILES |
| --- | --- | --- | --- | --- |
| 500 | – | – | – | N=C(N)NCCC[C@H](NC(=O)[C@H](Cc1cccnc1)NC(=O)[C@@H](Cc1ccccc1)NS(=O)(=O)Cc1ccccc1)C(=O)c1nccs1 |
| 106 | 800 | 1000 | 84900 | N=C(N)NCCC[C@H](NC(=O)[C@H](Cc1cccc(C(F)(F)F)c1)NC(=O)[C@@H](Cc1ccccc1)NS(=O)(=O)Cc1ccccc1)C(=O)c1nccs1 |
| 64 | – | 380 | 19300 | CC[C@@H](C)[C@H](NC(=O)[C@@H](Cc1ccccc1)NS(=O)(=O)Cc1ccccc1)C(=O)N[C@@H](CCCN=C(N)N)C(=O)c1nccs1 |
| > 333 | 90 | 210 | > 30000 | N=C(N)NCCC[C@H](NC(=O)[C@H](Cc1ccccc1F)NC(=O)[C@@H](Cc1ccccc1)NS(=O)(=O)Cc1ccccc1)C(=O)c1nccs1 |
| 63 | 230 | 270 | 14600 | N=C(N)NCCC[C@H](NC(=O)[C@H](Cc1cccc(Cl)c1)NC(=O)[C@@H](Cc1ccccc1)NS(=O)(=O)Cc1ccccc1)C(=O)c1nccs1 |
| 71 | – | – | – | Cc1cccc(C[C@H](NC(=O)[C@@H](Cc2ccccc2)NS(=O)(=O)Cc2ccccc2)C(=O)N[C@@H](CCCN=C(N)N)C(=O)c2nccs2)c1 |
